Source: ChEMBL document CHEMBL3286351, “Antibacterial evaluation of structurally amphipathic, membrane active small cationic peptidomimetics: synthesized by incorporating 3-amino benzoic acid as peptidomimetic element” (Eur J Med Chem, 2014)
Values after ≈ are worked out from the molar mass of the structure shown. Where a SMILES comes first, the peptide text is derived from it. [ ]: non-standard residue; d: D form. 3Abz = Nc1cccc(C(=O)O)c1; Orn = NCCC[CH](N)C(=O)O

Assays:
[1] = Induction of hemolysis in human RBC assessed as hemoglobin release after 1 hr by microtiter plate reader analysis; type: cell-based, Erythrocyte; details: for HC10: erythrocyte, 1 h; for HC50 at 1 h: red blood cells
Procedure, shortened: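 Freshly isolated human RBCs washed three times in PBS (35 mM phosphate, 150 mM NaCl, pH 7.2) and used as a 4% (v/v) suspension. Mixed 1:1 with twofold serial dilutions of compound, incubated 1 h at 37 °C without agitation, then centrifuged. Supernatant A540 read. PBS defined 0% and 1% Triton X-100 defined 100% lysis; HC50 and HC10 derived.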

Staphylococcus aureus [2] = assay: Antibacterial activity against Staphylococcus aureus MTCC 3160 assessed as growth inhibition after 18 hrs by CLSI microdilution broth assay; type: functional; details: MTCC 3160, 18 h
[3] = tested on: Staphylococcus epidermidis; assay: Antibacterial activity against methicillin-resistant Staphylococcus epidermidis ATCC 51625 assessed as growth inhibition after 18 hrs by CLSI microdilution broth assay; type: functional; details: ATCC 51625, 18 h
Procedure, shortened: (§1)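 Modified CLSI broth microdilution in Mueller-Hinton broth. Wells held 90 µL of about 2 × 10^5 CFU/mL inoculum plus 10 µL of serially diluted peptidomimetic, range 0.7-100 µg/mL. Plates were incubated overnight with agitation at 37 °C and absorbance read at 600 nm after 18 h. Controls: inoculum without compound, and uninoculated broth. Run in triplicate.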

Pseudomonas aeruginosa = assay: Antibacterial activity against Pseudomonas aeruginosa MTCC 2295 assessed as growth inhibition after 18 hrs by CLSI microdilution broth assay; type: functional; details: MTCC 2295, 18 h
[4] = Retention time of the compound by HPLC analysis; type: physicochemical
Procedure, shortened: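 Analytical RP-HPLC on a C18 column (5 µm, 4.6 × 250 mm) at room temperature. Run a linear gradient of 0.5-60% acetonitrile containing 0.05% TFA against water containing 0.05% TFA at 0.5 mL/min.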

Bacillus subtilis = assay: Antibacterial activity against Bacillus subtilis MTCC 2763 assessed as growth inhibition after 18 hrs by CLSI microdilution broth assay; type: functional; details: MTCC 2763, 18 h
Staphylococcus aureus [5] = assay: Antibacterial activity against methicillin-resistant Staphylococcus aureus ATCC BAA-1720 assessed as growth inhibition after 18 hrs by CLSI microdilution broth assay; type: functional; details: ATCC BAA-1720, 18 h; procedure, shortened: as §1
Escherichia coli = assay: Antibacterial activity against Escherichia coli MTCC 723 assessed as growth inhibition after 18 hrs by CLSI microdilution broth assay; type: functional; details: MTCC 723, 18 h
[6] = Selectivity ratio of HC50 for hemolysis in human RBC to MIC for Staphylococcus aureus

SMILES | HC10 [1] | HC50 at 1 h [1] | MIC (Staphylococcus aureus [2]) | MIC [3] | MIC (Pseudomonas aeruginosa) | Retention_time [4] | MIC (Bacillus subtilis) | MIC (Staphylococcus aureus [5]) | MIC (Escherichia coli) | Selectivity ratio [6]
N=C(N)NCCCC(NC(=O)c1cccc(NC(=O)C(N)Cc2c[nH]c3ccccc23)c1)C(N)=O (centres undefined) | 400 µg/mL | > 500 µg/mL | > 200 µg/mL | > 200 µg/mL | > 200 µg/mL | 26.553 min | > 200 µg/mL | > 200 µg/mL | > 200 µg/mL | 
N=C(N)NCCCC(NC(=O)C(Cc1ccccc1)NC(=O)c1cccc(NC(=O)C(Cc2ccccc2)NC(=O)C(CCCNC(=N)N)NC(=O)C(N)Cc2ccccc2)c1)C(N)=O (centres undefined) (H-FRF[3Abz]FR-NH2; configuration not given here) | 125 µg/mL | 310 µg/mL | 120 µg/mL (≈ 135 µM) | 120 µg/mL (≈ 135 µM) | > 200 µg/mL | 26.225 min | 150 µg/mL (≈ 169 µM) | 125 µg/mL (≈ 140 µM) | > 200 µg/mL | 2.58
NCCCC(NC(=O)C(Cc1ccccc1)NC(=O)c1cccc(NC(=O)C(Cc2ccccc2)NC(=O)C(CCCN)NC(=O)C(N)Cc2ccccc2)c1)C(N)=O (centres undefined) (H-F[Orn]F[3Abz]F[Orn]-NH2; configuration not given here) | 180 µg/mL | 400 µg/mL | 150 µg/mL (≈ 186 µM) | > 200 µg/mL | > 200 µg/mL | 25.038 min | > 200 µg/mL | > 200 µg/mL | > 200 µg/mL | 2.66
N=C(N)NCCCC(N)C(=O)NC(CCCNC(=N)N)C(=O)NC(Cc1ccccc1)C(=O)Nc1cccc(C(=O)NC(Cc2ccccc2)C(=O)NC(CCCNC(=N)N)C(N)=O)c1 (centres undefined) (H-RRF[3Abz]FR-NH2; configuration not given here) | 130 µg/mL | 375 µg/mL | 150 µg/mL (≈ 167 µM) | 170 µg/mL (≈ 189 µM) | > 200 µg/mL | 24.871 min | 200 µg/mL (≈ 222 µM) | 150 µg/mL (≈ 167 µM) | > 200 µg/mL | 2.5
N=C(N)NCCCC(N)C(=O)NC(CCCNC(=N)N)C(=O)NC(Cc1c[nH]c2ccccc12)C(=O)NC(Cc1c[nH]c2ccccc12)C(=O)NC(CCCNC(=N)N)C(N)=O (centres undefined) (H-RRWWR-NH2; configuration not given here) | 90 µg/mL | 240 µg/mL | 25 µg/mL (≈ 29.1 µM) | 20 µg/mL (≈ 23.3 µM) | 100 µg/mL (≈ 117 µM) | 29.606 min | 70 µg/mL (≈ 81.6 µM) | 25 µg/mL (≈ 29.1 µM) | 75 µg/mL (≈ 87.4 µM) | 9.6
N=C(N)NCCCC(N)C(=O)NC(CCCNC(=N)N)C(=O)NC(Cc1c[nH]c2ccccc12)C(=O)Nc1cccc(C(=O)NC(Cc2c[nH]c3ccccc23)C(=O)NC(CCCNC(=N)N)C(N)=O)c1 (centres undefined) (H-RRW[3Abz]WR-NH2; configuration not given here) | 100 µg/mL | 355 µg/mL | 6.25 µg/mL (≈ 6.4 µM) | 6.25 µg/mL (≈ 6.4 µM) | 25 µg/mL (≈ 25.6 µM) | 27.402 min | 25 µg/mL (≈ 25.6 µM) | 5 µg/mL (≈ 5.12 µM) | 17.5 µg/mL (≈ 17.9 µM) | 56.8
NCCCC(N)C(=O)NC(CCCN)C(=O)NC(Cc1ccccc1)C(=O)Nc1cccc(C(=O)NC(Cc2ccccc2)C(=O)NC(CCCN)C(N)=O)c1 (centres undefined) (H-[Orn][Orn]F[3Abz]F[Orn]-NH2; configuration not given here) | 210 µg/mL | 490 µg/mL | > 200 µg/mL | > 200 µg/mL | > 200 µg/mL | 23.313 min | > 200 µg/mL | > 200 µg/mL | > 200 µg/mL | 
CN[C@H](CC(C)C)C(=O)N[C@H]1C(=O)N[C@@H](CC(N)=O)C(=O)N[C@H]2C(=O)N[C@H]3C(=O)N[C@H](C(=O)N[C@H](C(=O)O)c4cc(O)cc(O)c4-c4cc3ccc4O)[C@H](O)c3ccc(c(Cl)c3)Oc3cc2cc(c3O[C@@H]2O[C@H](CO)[C@@H](O)[C@H](O)[C@H]2O[C@H]2C[C@](C)(N)[C@H](O)[C@H](C)O2)Oc2ccc(cc2Cl)[C@H]1O [VANCOMYCIN] |  |  |  |  |  |  |  | 1.5 µg/mL (≈ 1.04 µM) |  | 
